Test results published in ChEMBL document CHEMBL5260824, “9-Deazapurines as Broad-Spectrum Inhibitors of the ABC Transport Proteins P-Glycoprotein, Multidrug Resistance-Associated Protein 1, and Breast Cancer Resistance Protein” (J Med Chem, 2017).

Experiments:
MRP1 [1] = target: T1, MRP1 (Homo sapiens, UniProt P33527); test: Inhibition of MRP1 in human NCI-H69AR cells assessed as maximum inhibition at 10 uM incubated for 180 mins in presence of daunorubicin by flow cytometry analysis relative to control; assay type: cell-based; conditions: probe daunorubicin
T1 sequence (P33527 whole entry): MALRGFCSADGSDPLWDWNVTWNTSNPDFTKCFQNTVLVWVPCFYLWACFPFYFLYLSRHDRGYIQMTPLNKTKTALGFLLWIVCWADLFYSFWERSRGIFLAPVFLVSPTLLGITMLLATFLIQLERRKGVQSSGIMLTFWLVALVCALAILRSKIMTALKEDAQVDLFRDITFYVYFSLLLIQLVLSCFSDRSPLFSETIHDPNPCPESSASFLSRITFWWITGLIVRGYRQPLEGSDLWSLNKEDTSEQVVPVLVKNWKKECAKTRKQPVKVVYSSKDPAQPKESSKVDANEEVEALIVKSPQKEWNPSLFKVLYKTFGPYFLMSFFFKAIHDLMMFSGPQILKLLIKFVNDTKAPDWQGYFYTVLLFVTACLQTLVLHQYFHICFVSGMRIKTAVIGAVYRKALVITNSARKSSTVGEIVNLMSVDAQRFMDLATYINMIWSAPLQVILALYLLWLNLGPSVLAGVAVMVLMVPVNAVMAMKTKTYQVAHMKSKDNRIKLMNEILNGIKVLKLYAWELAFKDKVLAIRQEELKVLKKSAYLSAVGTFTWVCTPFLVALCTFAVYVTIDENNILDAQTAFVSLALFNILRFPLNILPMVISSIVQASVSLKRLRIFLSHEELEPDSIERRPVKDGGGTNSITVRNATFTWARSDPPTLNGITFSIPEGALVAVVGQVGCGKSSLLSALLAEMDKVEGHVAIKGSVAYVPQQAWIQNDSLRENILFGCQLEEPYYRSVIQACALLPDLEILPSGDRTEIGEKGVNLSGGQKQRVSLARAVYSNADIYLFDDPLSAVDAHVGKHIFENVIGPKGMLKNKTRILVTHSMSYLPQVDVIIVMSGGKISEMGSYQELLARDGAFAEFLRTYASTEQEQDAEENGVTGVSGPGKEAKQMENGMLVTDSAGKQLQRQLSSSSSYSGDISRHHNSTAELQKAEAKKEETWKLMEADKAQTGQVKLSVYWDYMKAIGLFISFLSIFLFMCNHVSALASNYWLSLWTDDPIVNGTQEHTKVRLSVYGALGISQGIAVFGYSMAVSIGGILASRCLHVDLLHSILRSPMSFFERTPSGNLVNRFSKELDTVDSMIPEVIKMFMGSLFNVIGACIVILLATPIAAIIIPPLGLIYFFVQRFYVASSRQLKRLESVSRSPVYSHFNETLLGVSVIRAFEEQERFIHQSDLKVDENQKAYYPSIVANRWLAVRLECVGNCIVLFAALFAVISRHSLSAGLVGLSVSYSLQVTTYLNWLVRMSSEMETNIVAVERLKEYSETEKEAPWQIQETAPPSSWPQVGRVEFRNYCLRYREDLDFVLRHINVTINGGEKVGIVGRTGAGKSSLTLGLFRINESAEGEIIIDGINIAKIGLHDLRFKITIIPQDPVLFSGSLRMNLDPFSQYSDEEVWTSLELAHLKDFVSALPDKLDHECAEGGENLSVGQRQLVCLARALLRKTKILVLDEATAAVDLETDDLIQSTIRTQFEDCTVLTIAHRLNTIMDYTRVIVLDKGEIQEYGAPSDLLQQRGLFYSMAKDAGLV
Outline: (§1)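 H69AR cells (doxorubicin-selected small cell lung cancer, RPMI-1640/20% FBS), about 60,000 per well, preincubated 15 min with compound (100 nM–100 µM added solutions, in unsupplemented medium), then daunorubicin (30 µM solution added); steady state after 180 min, 37 °C, 5% CO2. Cells resuspended; flow cytometry, 488 nm excitation, FL3 (≥670 nm). Reference inhibitor 75 at 10 µM = 100%; Imax relative to it.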

MRP1 [2] = target: T1, MRP1; test: Inhibition of MRP1 in human NCI-H69AR cells at 10 uM incubated for 180 mins in presence of daunorubicin by flow cytometry analysis relative to control; assay type: cell-based; conditions: probe daunorubicin; outline: as §1
BCRP (ABCG2) = target: T2, BCRP (ABCG2) (Homo sapiens, UniProt Q9UNQ0); test: Inhibition of BCRP (unknown origin) expressed in dog MDCK-II cells at 10 uM using pheophorbide A as substrate preincubated for 20 mins followed by substrate addition and measured after 120 mins by flow cytometry analysis relative to control; assay type: cell-based; conditions: probe pheophorbide A
T2 sequence (Q9UNQ0 whole entry): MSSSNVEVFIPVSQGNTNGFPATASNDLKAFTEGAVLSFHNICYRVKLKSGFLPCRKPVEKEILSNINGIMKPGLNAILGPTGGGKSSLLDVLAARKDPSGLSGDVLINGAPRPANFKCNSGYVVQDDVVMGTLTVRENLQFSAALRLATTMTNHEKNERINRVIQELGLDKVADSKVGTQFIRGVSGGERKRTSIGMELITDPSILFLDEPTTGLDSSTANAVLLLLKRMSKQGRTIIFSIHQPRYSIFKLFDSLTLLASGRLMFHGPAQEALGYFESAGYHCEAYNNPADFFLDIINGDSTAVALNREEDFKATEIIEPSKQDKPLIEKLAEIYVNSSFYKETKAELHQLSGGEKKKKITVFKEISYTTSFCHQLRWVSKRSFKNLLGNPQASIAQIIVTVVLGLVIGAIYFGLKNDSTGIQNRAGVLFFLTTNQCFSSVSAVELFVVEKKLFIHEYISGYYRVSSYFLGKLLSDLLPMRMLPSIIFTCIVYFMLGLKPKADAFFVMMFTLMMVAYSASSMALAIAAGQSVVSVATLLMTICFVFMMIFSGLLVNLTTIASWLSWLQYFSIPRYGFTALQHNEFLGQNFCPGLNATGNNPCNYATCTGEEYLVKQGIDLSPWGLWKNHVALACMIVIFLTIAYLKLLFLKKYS
Outline: (§2)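 MDCK II cells transfected with human wild-type BCRP cDNA C-terminally fused to GFP, grown in DMEM/10% FBS. About 45,000 cells per well preincubated 20 min at 37 °C, 5% CO2 with compound (100 nM–100 µM added solutions), then pheophorbide A (5 µM solution added) for 120 min to steady state. Resuspended; flow cytometry, 488 nm excitation, FL3 (≥670 nm); GFP in FL1. Reference inhibitor 24 at 10 µM = 100%.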

[3] = target: Multidrug resistance-associated protein 1 (Homo sapiens, UniProt P33527); test: Inhibition of MRP1 in human NCI-H69AR cells incubated for 180 mins in presence of daunorubicin by flow cytometry analysis; assay type: cell-based; outline: as §1
Sequence of Multidrug resistance-associated protein 1 (P33527 whole entry): as the sequence (P33527 whole entry) above

[4] = target: T3, Broad substrate specificity ATP-binding cassette transporter ABCG2 (Homo sapiens, UniProt Q9UNQ0); test: Inhibition of BCRP (unknown origin) expressed in dog MDCK-II cells using pheophorbide A as substrate preincubated for 20 mins followed by substrate addition and measured after 120 mins by flow cytometry analysis; assay type: cell-based; outline: as §2
T3 sequence (Q9UNQ0 whole entry): T2 sequence (Q9UNQ0 whole entry)

P-gp (ABCB1) [5] = target: T4, P-gp (ABCB1) (Homo sapiens, UniProt P08183); test: Inhibition of P-gp (unknown origin) expressed in dog MDCK-MDR1cells assessed as maximum inhibition at 10 uM by calcein AM accumulation assay relative to control; assay type: cell-based; conditions: MDCK-MDR1 cells, probe calcein AM
T4 sequence (P08183 whole entry): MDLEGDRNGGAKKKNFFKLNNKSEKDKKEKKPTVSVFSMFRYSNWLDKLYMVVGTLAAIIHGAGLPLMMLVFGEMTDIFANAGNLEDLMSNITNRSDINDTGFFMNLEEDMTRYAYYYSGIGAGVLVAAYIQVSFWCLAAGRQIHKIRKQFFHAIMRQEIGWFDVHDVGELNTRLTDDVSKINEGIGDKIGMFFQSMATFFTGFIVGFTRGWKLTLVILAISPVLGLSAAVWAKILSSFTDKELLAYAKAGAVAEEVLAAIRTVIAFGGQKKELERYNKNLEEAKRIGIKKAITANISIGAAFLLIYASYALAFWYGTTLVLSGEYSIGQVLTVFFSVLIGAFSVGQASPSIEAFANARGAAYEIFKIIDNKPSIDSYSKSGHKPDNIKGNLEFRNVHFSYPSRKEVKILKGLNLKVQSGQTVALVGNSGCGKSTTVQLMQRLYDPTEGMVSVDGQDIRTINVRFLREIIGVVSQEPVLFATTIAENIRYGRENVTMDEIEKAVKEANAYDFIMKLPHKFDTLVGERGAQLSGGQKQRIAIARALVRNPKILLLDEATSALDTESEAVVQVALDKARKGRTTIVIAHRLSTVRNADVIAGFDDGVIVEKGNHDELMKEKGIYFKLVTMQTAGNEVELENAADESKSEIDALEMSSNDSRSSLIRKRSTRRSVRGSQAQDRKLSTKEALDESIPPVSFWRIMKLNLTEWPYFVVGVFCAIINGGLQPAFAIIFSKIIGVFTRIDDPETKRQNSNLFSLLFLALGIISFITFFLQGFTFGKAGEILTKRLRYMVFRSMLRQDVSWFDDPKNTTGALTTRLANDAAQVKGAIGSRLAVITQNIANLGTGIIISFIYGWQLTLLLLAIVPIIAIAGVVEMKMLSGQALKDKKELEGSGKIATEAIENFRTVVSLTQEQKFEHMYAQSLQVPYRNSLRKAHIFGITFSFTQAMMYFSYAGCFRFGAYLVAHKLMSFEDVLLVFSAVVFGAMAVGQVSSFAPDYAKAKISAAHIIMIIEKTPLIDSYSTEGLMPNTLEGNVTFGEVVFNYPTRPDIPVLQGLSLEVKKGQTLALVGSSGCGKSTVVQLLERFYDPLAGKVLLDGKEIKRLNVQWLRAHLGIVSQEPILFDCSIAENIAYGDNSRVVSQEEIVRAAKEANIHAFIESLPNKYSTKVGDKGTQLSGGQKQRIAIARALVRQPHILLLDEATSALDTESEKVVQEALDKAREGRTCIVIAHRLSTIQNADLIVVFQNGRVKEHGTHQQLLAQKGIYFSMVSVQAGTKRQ

P-gp (ABCB1) [6] = target: T4, P-gp (ABCB1); test: Inhibition of P-gp (unknown origin) at 10 uM incubated for 30 mins by calcein AM analysis relative to control; conditions: probe calcein AM
Outline: (§3)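 A2780/ADR cells (doxorubicin-selected, P-gp overexpressing), about 30,000 per well in Krebs-HEPES buffer pH 7.4, incubated 30 min at 37 °C with compound (100 nM–100 µM added solutions). Calcein AM (3.125 µM solution added) then fluorescence read every 60 s at 37 °C, ex 485/em 520 nm; slope over minutes 5–30 plotted vs log concentration. Cyclosporine A 10 µM = 100% inhibition, buffer = 0%.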

[7] = target: ATP-dependent translocase ABCB1 (Homo sapiens, UniProt P08183); test: Inhibition of P-gp (unknown origin) incubated for 30 mins by calcein AM analysis; outline: as §3
Sequence of ATP-dependent translocase ABCB1 (P08183 whole entry): as above

SMILES | inhibition at 3 h, 10 µM (MRP1 [1]) [%] | inhibition at 3 h, 10 µM (MRP1 [2]) [%] | inhibition at 2 h, 10 µM (BCRP (ABCG2)) [%] | IC50 [3] [nM] | IC50 [4] [nM] | inhibition at 10 µM (P-gp (ABCB1) [5]) [%] | inhibition at 0.5 h, 10 µM (P-gp (ABCB1) [6]) [%] | IC50 [7] [nM]
c1ccc(CN2CCN(c3ncnc4c3[nH]c3ccccc34)CC2)cc1 | 60 | > 25 | > 25 | 363 | 6080 | 30 | > 25 | 9490
N#Cc1c2n(c3c(N4CCN(CCc5ccccc5)CC4)ncnc13)CCCC2 |  |  |  |  |  |  |  | 9630
CCn1cc(C#N)c2ncnc(N3CCN(CCc4c[nH]c5ccccc45)CC3)c21 |  | > 25 | > 25 | 855 | 13800 |  |  | 
N#Cc1c2n(c3c(N4CCN(CCc5ccncc5)CC4)ncnc13)CCCCC2 |  | 25 | > 25 | 1140 | 12400 |  | > 25 | 
CCOc1ccc(-n2cc(C#N)c3ncnc(N4CCN(CCc5ccccc5)CC4)c32)cc1 |  | > 25 | > 25 | 1320 |  |  | > 25 | 
N#Cc1cn(CCc2ccccc2)c2c(N3CCN(CCc4c[nH]c5ccccc45)CC3)ncnc12 |  | > 25 | > 25 | 524 | 1390 |  | > 25 | 1640
N#Cc1c2n(c3c(N4CCN(c5ccccn5)CC4)ncnc13)CCCC2 |  | 25 | > 25 | 1020 | 4860 |  | > 25 | 
O=C(c1ccco1)N1CCN(c2ncnc3c2[nH]c2ccccc23)CC1 | 60 | > 25 | > 25 | 169 | 6060 | 30 | > 25 | 
c1ccc(N2CCN(c3ncnc4c3[nH]c3ccccc34)CC2)nc1 |  | > 25 | > 25 | 495 | 1810 | 30 | > 25 | 5000
c1ccc2c(CCN3CCN(c4ncnc5c4[nH]c4ccccc45)CC3)c[nH]c2c1 | 60 | > 25 | > 25 | 921 | 6210 | 30 | > 25 | 3500
CCCn1cc(C#N)c2ncnc(N3CCN(CCc4c[nH]c5ccccc45)CC3)c21 |  | > 25 |  | 468 |  |  |  | 
c1ccc(C(c2ccccc2)N2CCN(c3ncnc4c3[nH]c3ccccc34)CC2)cc1 | 60 | > 25 | > 25 | 409 | 1380 | 30 | > 25 | 2330
N#Cc1cn(CCc2ccccc2)c2c(N3CCN(Cc4ccc5c(c4)OCO5)CC3)ncnc12 |  | > 25 | > 25 | 1800 |  |  | > 25 | 
Cn1cc(C#N)c2ncnc(N3CCN(CCc4c[nH]c5ccccc45)CC3)c21 |  | > 25 |  | 337 |  |  |  | 
c1ccc(N2CCN(c3ncnc4c3[nH]c3ccccc34)CC2)cc1 | 60 | > 25 | > 25 | 146 | 1100 | 30 | > 25 | 
N#Cc1c2n(c3c(N4CCN(c5ccccn5)CC4)ncnc13)CCCCC2 |  | 25 | > 25 |  |  |  | > 25 | 
N#Cc1c2n(c3c(N4CCN(CCc5c[nH]c6ccccc56)CC4)ncnc13)CCCCC2 |  | 25 | > 25 | 289 |  |  | > 25 | 1710
COc1ccccc1-n1cc(C#N)c2ncnc(N3CCN(CCc4ccccc4)CC3)c21 |  | > 25 | > 25 | 638 |  |  | > 25 | 
N#Cc1cn(C2CC2)c2c(N3CCN(CCc4c[nH]c5ccccc45)CC3)ncnc12 |  | > 25 | > 25 | 316 | 18900 |  | > 25 | 3850

Continued, values first:

inhibition at 3 h, 10 µM (MRP1 [1]) [%] | inhibition at 3 h, 10 µM (MRP1 [2]) [%] | inhibition at 2 h, 10 µM (BCRP (ABCG2)) [%] | IC50 [3] [nM] | IC50 [4] [nM] | inhibition at 10 µM (P-gp (ABCB1) [5]) [%] | inhibition at 0.5 h, 10 µM (P-gp (ABCB1) [6]) [%] | IC50 [7] [nM] | SMILES
 | > 25 | > 25 | 322 | 14600 |  | > 25 | 13900 | N#Cc1c2n(c3c(N4CCN(Cc5ccc6c(c5)OCO6)CC4)ncnc13)CCCC2
 | > 25 | > 25 | 327 | 37900 |  | > 25 | 19100 | COc1ccccc1-n1cc(C#N)c2ncnc(N3CCN(Cc4ccccc4)CC3)c21
 | > 25 | > 25 | 1020 | 23700 |  | > 25 | 5710 | N#Cc1c2n(c3c(N4CCN(Cc5ccc6c(c5)OCO6)CC4)ncnc13)CCCCC2
 | > 25 | > 25 | 328 |  |  | > 25 | 1280 | N#Cc1cn(-c2ccccc2)c2c(N3CCN(CCc4c[nH]c5ccccc45)CC3)ncnc12
60 | > 25 | > 25 | 345 | 11600 | 30 | > 25 | 10700 | c1ccc(CCN2CCN(c3ncnc4c3[nH]c3ccccc34)CC2)nc1
 | > 25 | > 25 | 859 |  |  | > 25 | 7290 | CCOc1ccc(-n2cc(C#N)c3ncnc(N4CCN(Cc5ccccc5)CC4)c32)cc1
 | > 25 | > 25 | 405 | 4070 |  | > 25 | 4480 | N#Cc1cn(Cc2ccccc2)c2c(N3CCN(CCc4c[nH]c5ccccc45)CC3)ncnc12
 | 25 | > 25 | 957 |  |  | > 25 |  | N#Cc1c2n(c3c(NCCc4c[nH]c5ccccc45)ncnc13)CCCC2
 | 25 | > 25 | 672 | 27800 |  | > 25 |  | N#Cc1c2n(c3c(N4CCN(CCc5ccncc5)CC4)ncnc13)CCCC2
 | > 25 | > 25 | 1010 | 12900 |  | > 25 |  | N#Cc1c2n(c3c(N4CCN(C(=O)c5ccco5)CC4)ncnc13)CCCCC2
 | > 25 | > 25 | 883 | 29500 |  | > 25 |  | N#Cc1c2n(c3c(N4CCN(C(=O)c5ccco5)CC4)ncnc13)CCCC2
 | > 25 | > 25 | 751 |  |  | > 25 |  | N#Cc1cn(-c2ccccc2)c2c(N3CCN(Cc4ccc5c(c4)OCO5)CC3)ncnc12
